Assay results from different studies.
Lines come from different studies, so protocols differ.
Organism: Escherichia coli
Observed: microbial growth

| SMILES | assay | system | conditions | MIC |
| --- | --- | --- | --- | --- |
| C[C@H]1[C@H](NC(=O)/C(=N\OC(C)(C)C(=O)O)c2csc(N)n2)C(=O)N1S(=O)(=O)O | broth dilution |  |  | ≤ 0.06 µg/mL |
| Cc1[nH]c(C(=O)Nc2ccc(-c3n[nH]c(=O)o3)cc2N2CCC[C@H](N)C2)c(Cl)c1Cl.Cl | broth dilution | ATCC25922 |  | 16 µg/mL |
| O=C(C=Cc1ccc(O)c(O)c1)OCc1ccccc1 | broth dilution | ATCC25922 |  | 8 µg/mL |
| O=C(N[C@H](CO)[C@H](O)c1ccc([N+](=O)[O-])cc1)C(Cl)Cl |  |  | 24 h | 2.5 to 5 µM |
| CC1CCC(C(C)C)C(OC(=O)C=Cc2ccc(O)c(O)c2)C1 (stereo not drawn) | broth dilution | ATCC25922 |  | 2 µg/mL |
| Cc1[nH]c(C(=O)Nc2ccc(C(=O)NCc3n[nH]c(=O)o3)cc2N2CCN(C(=O)OC(C)(C)C)CC2)c(Cl)c1Cl | broth dilution | ATCC25922 |  | > 32 µg/mL |
| Cc1nn(-c2ccccc2)c2c1C(c1cncs1)N(C(=O)c1ccncc1)N2 (stereo not drawn) |  | MTCC739 | 24 h | 64 µg/mL |
| Cl.N[C@H]1CCN(c2cc(C(=O)NCC(=O)O)ccc2NC(=O)c2cc(Br)c(Br)[nH]2)C1 | broth dilution | ATCC25922 |  | > 32 µg/mL |
| C[C@H]1COc2c(N3CCN(C)CC3)c(F)cc3c(=O)c(C(=O)O)cn1c23 |  | BW25113 |  | 0.16 µg/mL |
| Cc1[nH]c(C(=O)Nc2ccc(C(=O)NCC(=O)O)cc2N2CC[C@@H](NC(=O)OC(C)(C)C)C2)c(Cl)c1Cl | broth dilution | ATCC25922 |  | > 32 µg/mL |
| CN(C)[C@@H]1C(O)=C(C(N)=O)C(=O)[C@@]2(O)C(O)=C3C(=O)c4c(O)cccc4[C@@](C)(O)[C@H]3C[C@@H]12 | broth dilution | ATCC25922 |  | 16 µg/mL |
| CC(C)(C)OC(=O)N[C@@H]1CCN(c2cc(C(=O)NCC(=O)O)ccc2NC(=O)c2cc(Br)c(Br)[nH]2)C1 | broth dilution | ATCC25922 |  | > 32 µg/mL |
| Cc1nn(-c2ccccc2)c2c1C(c1ccco1)N(C(=O)c1ccncc1)N2 (stereo not drawn) |  | MTCC739 | 24 h | 64 µg/mL |
| Cc1[nH]c(C(=O)Nc2ccc(C(=O)NCC(=O)O)cc2N2CC[C@H](N)C2)c(Cl)c1Cl.Cl | broth dilution | ATCC25922 |  | > 32 µg/mL |
| CC(O)CSc1nnc(COc2ccc(Cl)cc2Br)n1-c1ccccc1 (stereo not drawn) |  |  |  | 20500 µg/mL |
| CO/N=C(\C(=O)N[C@@H]1C(=O)N2C(C(=O)[O-])=C(C[N+]3(C)CCCC3)CS[C@H]12)c1csc(N)n1 | broth dilution |  |  | ≤ 0.06 µg/mL |
| Cc1nn(-c2ccccc2)c2c1C(c1ccc(Cl)cc1)N(C(=O)c1ccncc1)N2 (stereo not drawn) |  | MTCC739 | 24 h | > 100 µg/mL |
| O=C(C=Cc1ccc(O)c(O)c1)Oc1ccccc1 | broth dilution | ATCC25922 |  | 8 µg/mL |
| CN[C@@H]1[C@@H](O[C@H]2O[C@H](CO)[C@@H](N)[C@H](O)[C@H]2O)OC2C[C@@H](N)[C@@H](O[C@H]3[C@H](O)[C@@H](O)[C@H](N)C[C@@H]3N)OC2[C@@H]1O (stereo partly drawn) |  |  | 24 h | 2.5 to 5 µM |
| CC(C)(O/N=C(\C(=O)N[C@@H]1C(=O)N2C(C(=O)[O-])=C(C[n+]3ccccc3)CS[C@H]12)c1csc(N)n1)C(=O)O | broth dilution | ATCC25922 | 20 h | < 0.5 µg/mL |
| CC(C)(C)OC(=O)N1CCN(c2cc(C(=O)NCC(=O)O)ccc2NC(=O)c2cc(Br)c(Br)[nH]2)CC1 | broth dilution | ATCC25922 |  | > 32 µg/mL |
| CC(O)CSc1nnc(-c2ccccc2)n1-c1ccccc1 (stereo not drawn) |  |  |  | 11000 µg/mL |
| CC1(C)S[C@@H]2[C@H](NC(=O)[C@H](N)c3ccccc3)C(=O)N2[C@H]1C(=O)O | broth dilution | ATCC25922 |  | 4 µg/mL |
| NCC[C@H](O)C(=O)N[C@@H]1C[C@H](N)[C@@H](O[C@H]2O[C@H](CN)[C@@H](O)[C@H](O)[C@H]2O)[C@H](O)[C@H]1O[C@H]1O[C@H](CO)[C@@H](O)[C@H](N)[C@H]1O | broth dilution |  |  | ≤ 1 µg/mL |
| Cc1[nH]c(C(=O)Nc2ccc(C(=O)NCC(=O)O)cc2N2CCN(C(=O)OC(C)(C)C)CC2)c(Cl)c1Cl | broth dilution | ATCC25922 |  | > 32 µg/mL |
| CN(C)c1cc(NC(=O)CNC(C)(C)C)c(O)c2c1C[C@H]1C[C@H]3[C@H](N(C)C)C(O)=C(C(N)=O)C(=O)[C@@]3(O)C(O)=C1C2=O | broth dilution |  |  | ≤ 0.06 µg/mL |
| Cc1nn(-c2ccccc2)c2c1C(c1c[nH]c3ccccc13)N(C(=O)c1ccncc1)N2 (stereo not drawn) |  | MTCC739 | 24 h | > 100 µg/mL |
| CC(O)CSc1nnc(-c2cc3ccccc3o2)n1-c1ccccc1 (stereo not drawn) |  |  |  | 10000 µg/mL |
| CCC(C)CCCC(=O)N[C@@H](CCN)C(=O)N[C@H](C(=O)N[C@@H](CCN)C(=O)N[C@H]1CCNC(=O)[C@H]([C@@H](C)O)NC(=O)[C@H](CCN)NC(=O)[C@H](CCN)NC(=O)[C@H](CC(C)C)NC(=O)[C@@H](CC(C)C)NC(=O)[C@H](CCN)NC1=O)[C@@H](C)O (stereo partly drawn) | broth dilution |  |  | 0.25 µg/mL |
| Cc1nn(-c2ccccc2)c2c1C(c1ccc(N(C)C)cc1)N(C(=O)c1ccncc1)N2 (stereo not drawn) |  | MTCC739 | 24 h | > 100 µg/mL |
